# Source: ChEMBL document CHEMBL5344415, “Synthesis and Characterization of Phenylalanine Amides Active against Mycobacterium abscessus and Other Mycobacteria” (J Med Chem, 2023)
# What was measured:
# [1] = tested on: Mycolicibacterium smegmatis; test: Antibacterial activity against Mycobacterium smegmatis mc2 155 expressing tomato RFP assessed as bacterial growth inhibition incubated for 3 days in 7H9 medium by RFP fluorescence based broth microdilution method; type: functional; details: mc2 155, 72 h, time 3 day
# How it was run: (§1)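 Broth microdilution in 7H9 with 10 % ADS and 0.05 % Tween 80. Twofold nine-point dilution series. Inoculum 5 x 10⁵ cells/mL taken from a mid-log preculture. Incubation at 37 °C, 3 days for M. smegmatis and M. abscessus, 5 days for M. intracellulare. Read-out by RFP fluorescence (ex 544/em 590 nm). Controls were 1 % DMSO and 100 μM amikacin. MIC₉₀ from duplicates, averaged.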
# [2] = tested on: Mycobacterium tuberculosis; test: Antibacterial activity against Mycobacterium tuberculosis H37Rv ATCC 27294 assessed as bacterial growth inhibition incubated for 7 days in 7H9 medium by optical density based microplate reader analysis; type: functional; details: H37Rv ATCC 27294, 168 h, time 7 day
# How it was run: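 Compounds serially diluted in flat-bottom 96-well plates. Mid-log culture mixed in to a final OD₆₀₀ of 0.05. Sealed plates incubated in humidified boxes at 37 °C for 7 days with shaking at 80 rpm. Turbidity read at 600 nm. MIC₉₀ taken from dose–response curves. Two biological replicates, averaged.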
# [3] = tested on: Mycobacteroides abscessus; test: Antibacterial activity against Mycobacterium abscessus ATCC 19977 expressing tomato RFP assessed as bacterial growth inhibition incubated for 3 days in 7H9 medium by RFP fluorescence based broth microdilution method; type: functional; details: ATCC 19977, 72 h, time 3 day; how it was run: as §1
# [4] = tested on: Mycobacteroides abscessus; test: Antibacterial activity against Mycobacterium abscessus ATCC 19977 expressing tomato RFP assessed as bacterial growth inhibition incubated for 3 days in MHII medium by RFP fluorescence based broth microdilution method; type: functional; details: ATCC 19977, 72 h, time 3 day
# How it was run: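 Broth microdilution in MHII broth with 0.05 % Tween 80, against the RFP-expressing strain. Twofold nine-point dilution series. Inoculum 5 x 10⁵ cells/mL from a mid-log preculture. Incubated 3 days at 37 °C. Read-out by RFP fluorescence (ex 544/em 590 nm). Controls were 1 % DMSO and 100 μM amikacin. MIC₉₀ from duplicates, averaged.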
# [5] = tested on: Mycobacterium intracellulare; test: Antibacterial activity against Mycobacterium intracellulare ATCC 35761 expressing tomato RFP assessed as bacterial growth inhibition incubated for 5 days in 7H9 medium by RFP fluorescence based broth microdilution method; type: functional; details: ATCC 35761, 120 h, time 5 day; how it was run: as §1
# [6] = tested on: Mycobacteroides abscessus; test: Antibacterial activity against Mycobacterium abscessus Bamboo harboring inactive clarithromycin-sensitive erm41 C28 sequevar assessed as bacterial growth inhibition incubated for 3 days in 7H9 medium by optical density based method; type: functional; details: 72 h, time 3 day
# [7] = tested on: Mycobacteroides abscessus; test: Antibacterial activity against Mycobacterium abscessus ATCC 19977 expressing tomato RFP infected in human THP-1 cells assessed as bacterial growth inhibition incubated for 4 days in RPMI medium by RFP fluorescence based assay; type: functional; details: ATCC 19977, 96 h, time 4 day
# How it was run: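 RFP M. abscessus washed, moved into RPMI, filtered through 5 µm and opsonised with 10 % human serum for 30 min. THP-1 cells infected at MOI 5:1 with PMA 40 ng/mL for 4 h at 37 °C, then washed. Infected cells (1x10⁵/well) given a ten-point twofold series. Incubated 4 days at 37 °C, 5 % CO₂. Cells PFA-fixed and DAPI-stained. RFP quantified by imaging. Controls were DMSO and 1.5 µM bedaquiline. Duplicate.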
# A-375 = test: Cytotoxicity against human A-375 cells assessed as reduction in cell viability incubated for 72 hrs by SRB assay; type: toxicity, cell-based
# HT-29 = test: Cytotoxicity against human HT-29 cells assessed as reduction in cell viability incubated for 72 hrs by SRB assay; type: toxicity, cell-based
# MCF7 = test: Cytotoxicity against human MCF7 cells assessed as reduction in cell viability incubated for 72 hrs by SRB assay; type: toxicity, cell-based
# A2780 = test: Cytotoxicity against human A2780 cells assessed as reduction in cell viability incubated for 72 hrs by SRB assay; type: toxicity, cell-based
# [8] = Cytotoxicity against mouse NIH3T3 cells assessed as reduction in cell viability incubated for 72 hrs by SRB assay; type: toxicity, cell-based; details: mouse, NIH3T3 cells
# HeLa = test: Cytotoxicity against human HeLa cells assessed as reduction in cell viability incubated for 72 hrs by SRB assay; type: toxicity, cell-based
# [9] = Kinetic solubility of compound in PBS at 0.78 to 500 uM measured immediately by nephelometric method; type: physicochemical; details: buffer, dose 0.78-500 µM
# How it was run: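 DMSO stocks prediluted in DMSO, then diluted 1:50 into PBS (2 % DMSO final) and read immediately by nephelometry at 0.78–500 μM; blank-corrected data fitted by segmental regression; quadruplicates from one stock.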
Structure (SMILES),MIC90 [1] [µM],MIC90 [2] [µM],MIC90 [3] [µM],MIC90 [4] [µM],MIC90 [5] [µM],MIC50 [6] [µM],MIC90 [6] [µM],MIC50 [7] [µM],MIC90 [7] [µM],EC50 (A-375) [µM],EC50 (HT-29) [µM],EC50 (MCF7) [µM],EC50 (A2780) [µM],EC50 at 72 h [8] [µM],EC50 (HeLa) [µM],Kinetic_solubility [9] [µM]
O=C(N[C@H](Cc1ccccc1)C(=O)Nc1cc(F)ccc1N1CC[S+]([O-])CC1)c1cccs1,1.56,0.4,1.56,3.13,0.05,0.28,1.9,0.78,25,> 30,> 30,> 30,> 30,> 30,> 30,131
O=C(N[C@H](Cc1ccsc1)C(=O)Nc1ccccc1N1CCOCC1)c1ccccc1F,1.56,3.13,12.5,12.5,0.78,1.9,7,6.25,25,> 30,> 30,> 30,> 30,> 30,> 30,31
O=C(N[C@H](Cc1ccc(O)cc1)C(=O)Nc1cc(F)ccc1N1CCSCC1)c1cccs1,12.5,0.78,12.5,–,0.1,1.6,15,12.5,50,> 30,> 30,> 30,> 30,> 30,> 30,78
O=C(N[C@H](Cc1ccc(O)cc1)C(=O)Nc1cc(F)ccc1N1CCS(=O)(=O)CC1)c1cccs1,6.25,0.78,6.25,3.13,0.05,0.4,9,6.25,25,> 30,29.8,> 30,29.7,> 30,> 30,170
O=C(N[C@H](Cc1ccccc1)C(=O)Nc1ccccc1C1CCSCC1)c1cccs1,6.25,> 25,50,100,6.25,21,44,> 100,> 100,> 30,> 30,> 30,> 30,> 30,> 30,39
O=C(N[C@H](Cc1cccs1)C(=O)Nc1ccccc1N1CC[S+]([O-])CC1)c1cccs1,3.13,3.13,12.5,12.5,0.2,1.3,5.8,12.5,100,> 30,> 30,> 30,> 30,> 30,> 30,60
O=C(N[C@H](Cc1ccccc1)C(=O)Nc1cc(F)ccc1N1CC[S+]([O-])CC1)c1ccccc1F,1.56,0.78,3.31,3.13,0.2,0.52,2,0.39,12.5,> 30,> 30,> 30,> 30,> 30,> 30,184
O=C(N[C@H](Cc1ccsc1)C(=O)Nc1ccccc1N1CC[S+]([O-])CC1)c1cccs1,3.13,6.25,6.25,12.5,0.2,3.4,15,12.5,100,> 30,> 30,> 30,> 30,> 30,> 30,74
O=C(N[C@H](Cc1ccccc1)C(=O)Nc1cc(F)ccc1N1CCSCC1)c1cccs1,3.13,1.56,25,50,0.78,1.4,14,3.13,> 100,> 30,> 30,> 30,> 30,> 30,> 30,37
O=C(N[C@H](Cc1ccc(O)cc1)C(=O)Nc1cc(F)ccc1N1CCSCC1)c1ccccc1F,6.25,1.56,–,50,0.2,1.7,15,6.25,25,> 30,> 30,> 30,> 30,> 30,> 30,58
